Measurements taken from publication PMC7904387 (Nature chemical biology, 2020).
Non-standard residues stand in square brackets, D forms with d. Residues, ends and D or L forms follow the SMILES beside them. Nle = CCCC[C@H](N)C(=O)O

What was measured:
advanced solid tumors = conditions: cited from earlier work
UBE1 [1] = target: T1, UBE1 (Homo sapiens, UniProt P22314); experiment: HXMS, deuterium exchange into peptide with and without UBE1; format: binding; conditions: incubation with UBE1, 10 sec labeling
T1 sequence (P22314 1-1058): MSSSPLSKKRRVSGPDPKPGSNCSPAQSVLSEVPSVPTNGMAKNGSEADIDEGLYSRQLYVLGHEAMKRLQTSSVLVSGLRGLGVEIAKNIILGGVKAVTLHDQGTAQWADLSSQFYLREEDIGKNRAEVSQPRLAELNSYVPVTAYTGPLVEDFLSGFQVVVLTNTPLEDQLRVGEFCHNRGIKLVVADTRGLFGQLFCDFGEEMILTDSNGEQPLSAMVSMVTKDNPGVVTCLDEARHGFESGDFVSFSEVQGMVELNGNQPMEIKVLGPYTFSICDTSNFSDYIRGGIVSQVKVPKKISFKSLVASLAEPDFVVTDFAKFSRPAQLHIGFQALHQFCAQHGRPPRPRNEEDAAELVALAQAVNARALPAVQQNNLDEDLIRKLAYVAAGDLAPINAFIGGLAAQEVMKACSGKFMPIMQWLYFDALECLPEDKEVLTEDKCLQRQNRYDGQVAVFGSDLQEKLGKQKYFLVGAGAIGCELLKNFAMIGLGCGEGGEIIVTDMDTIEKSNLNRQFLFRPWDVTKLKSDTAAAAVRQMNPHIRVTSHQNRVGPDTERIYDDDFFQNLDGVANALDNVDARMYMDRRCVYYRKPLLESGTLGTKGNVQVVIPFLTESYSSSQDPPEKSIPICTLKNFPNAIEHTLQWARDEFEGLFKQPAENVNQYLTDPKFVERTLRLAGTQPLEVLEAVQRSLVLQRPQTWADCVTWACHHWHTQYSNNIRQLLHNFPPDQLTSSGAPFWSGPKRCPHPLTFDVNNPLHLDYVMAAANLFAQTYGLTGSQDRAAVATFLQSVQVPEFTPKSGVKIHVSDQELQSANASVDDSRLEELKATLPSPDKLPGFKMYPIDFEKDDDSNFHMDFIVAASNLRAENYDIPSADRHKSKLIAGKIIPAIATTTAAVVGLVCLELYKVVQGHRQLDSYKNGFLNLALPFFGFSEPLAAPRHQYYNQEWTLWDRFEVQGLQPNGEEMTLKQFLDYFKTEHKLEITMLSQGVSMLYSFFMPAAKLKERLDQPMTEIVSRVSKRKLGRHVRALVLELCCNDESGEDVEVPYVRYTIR
Outline: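 Labelling was by 18-fold dilution into D2O buffer (pD 8) for 10 sec, quenched with guanidinium chloride/formic acid (pH 2), then LC-MS. Uptake was not back-exchange corrected. Difference = with UBE1 minus peptide alone; ≥2 biological replicates.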

UBE1 [2] = target: T1, UBE1; experiment: Streptavidin capture; format: binding; conditions: UBE1 10 pmol, biotinylated peptide 5 nmol
Outline: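 Recombinant human UBE1 (10 pmol) was incubated with C-terminally biotinylated peptide (5 nmol) or 0.5% DMSO for 1.5 h at 4°C in 50 mM NaCl, 20 mM HEPES pH 7.4, 5 mM DTT. Streptavidin agarose was added for another 1.5 h at 4°C. Beads were washed three times in NP-40 buffer and heat-eluted (70°C, 10 min). Read-out was SDS-PAGE with silver stain.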

NS(=O)(=O)OC[C@H]1C[C@@H](Nc2ccnc3cc(-c4cccc(SC(F)(F)F)c4)nn23)[C@H](O)[C@@H]1O [TAK-243]
stable disease, patients (advanced solid tumors; 11 patients of twenty evaluable): 55%
partial response, evaluable patients (advanced solid tumors; one of twenty evaluable patients): 5%

CCCC[C@H](NC(C)=O)C(=O)N[C@@H](CO)C(=O)N[C@H](C(=O)N1CCC[C@H]1C(=O)N[C@@H](C)C(=O)N[C@@H](CCCNC(=N)N)C(=O)N[C@@H](CCCNC(=N)N)C(=O)N[C@@H](CCCNC(=N)N)C(=O)N[C@@H](CC(C)C)C(=O)N[C@@H](CCCC)C(=O)N[C@@H](CCCNC(=N)N)C(=O)N[C@@H](CC(=O)O)C(=O)N[C@@H](Cc1ccccc1)C(=O)N[C@@H](CCCCN)C(=O)N[C@@H](CCCNC(=N)N)C(=O)N[C@@H](CC(C)C)C(=O)N[C@@H](CCC(N)=O)C(N)=O)[C@@H](C)O [UBE2A] (Ac-[Nle]STPARRRL[Nle]RDFKRLQ-NH2)
effect of UBE1 on deuterium exchange of the peptide, in words (UBE1 [1]): no meaningful effect

BSTP8RRRLBRXFKRLQLys(biotin) (sidechain bridge or staple) [C-terminally biotinylated SAH-UBE2A]
binding to recombinant UBE1 by streptavidin pull-down and silver stain, in words (UBE1 [2]): directly and robustly binds
